Published values of several laboratories.
Compare with care: the assays were run in different laboratories.
Observed: cell growth or viability

| SMILES | cell line | method | tested at | time | measurement | value |
| --- | --- | --- | --- | --- | --- | --- |
| Nc1ccccc1/N=c1\cc(-c2ccc3c(c2)OCO3)oc2ccccc12 | MDA-MB-231 | CCK-8 | 1 µM |  | inhibition | 2.58% |
| COc1cc(C(=O)c2nc(-c3ccnc4[nH]ccc34)c[nH]2)cc(OC)c1OC | A-375 | MTS |  | 72 h | IC50 | 28.5 nM |
| O=C(Nc1ccccc1)Nc1ccc(Oc2nc3ccccc3n3cnnc23)cc1 | MDA-MB-231 | MTT | 25 µM | 24 h | viability | 70.1% |
| COc1cc(C(=O)c2nc(-c3cccc4cc[nH]c34)c[nH]2)cc(OC)c1OC | A-375 | MTS |  | 72 h | IC50 | 20.5 nM |
| O=C(Nc1ccccc1/N=c1\cc(-c2ccc3c(c2)OCO3)oc2ccccc12)N1CCNCC1 | MDA-MB-231 | CCK-8 | 1 µM |  | inhibition | 2.22% |
| O=C(Nc1ccc(Oc2nc3ccccc3n3cnnc23)cc1)Nc1cccc(Cl)c1 | MDA-MB-231 | MTT | 100 µM | 24 h | viability | 29.3% |
| COc1cc(C(=O)c2nc(-c3cccc4c3CCN4)c[nH]2)cc(OC)c1OC | A-375 | MTS |  | 72 h | IC50 | 22 nM |
| NCC(=O)Nc1ccccc1/N=c1\cc(-c2ccc3c(c2)OCO3)oc2ccccc12 | MDA-MB-231 | CCK-8 | 1 µM |  | inhibition | 12.4% |
| C[C@H]1CNCCN1c1nccc(-c2noc3c2CCC[C@@]32CCCc3sc(N)c(C#N)c32)n1 | A-375 |  |  | 5 days | EC50 | 5010 nM |
| CNC(=O)c1cc(Oc2ccc(NC(=O)Nc3ccc(Cl)c(C(F)(F)F)c3)cc2)ccn1 | MDA-MB-231 | MTT | 50 µM | 24 h | viability | 16.7% |
| COc1cc(C(=O)c2nc(-c3cccc4c3CC(=O)N4)c[nH]2)cc(OC)c1OC | A-375 | MTS |  | 72 h | IC50 | 27.5 nM |
| C[C@H](N)C(=O)Nc1ccccc1/N=c1\cc(-c2ccc3c(c2)OCCO3)oc2c([N+](=O)[O-])cccc12 | MDA-MB-231 | CCK-8 | 1 µM |  | inhibition | -3.63% |
| O=C(Nc1ccc(Cl)cc1)Nc1ccc(Oc2nc3ccccc3n3cnnc23)cc1 | MDA-MB-231 | MTT | 50 µM | 24 h | viability | 56.4% |
| O=C(Nc1ccccc1/N=c1\cc(-c2ccc3c(c2)OCO3)oc2ccccc12)N1CCOCC1 | MDA-MB-231 | CCK-8 | 1 µM |  | inhibition | -4.28% |
| CN(C)c1ccc(Nc2nc(-c3ccncc3)nc3c2CC(N)CC3)cc1 (centres unmarked) | A-375 | MTT |  |  | IC50 | 12600 nM |
| Cc1nc(Nc2ncc(C(=O)Nc3c(C)cccc3Cl)s2)cc(N2CC[C@H](O)C2)n1 | L-82 | ATP luminescence |  | 72 h | IC50 | > 10000 nM |
| CCCCC(=O)Nc1ccc(-c2ccc3ncn(CCC)c(=O)c3c2)cn1 | MRC5 | CCK-8 |  | 72 h | IC50 | 480 nM |
| NCCCC(=O)Nc1ccccc1/N=c1\cc(-c2ccc3c(c2)OCO3)oc2ccccc12 | MDA-MB-231 | CCK-8 | 1 µM |  | inhibition | 8.02% |
| COc1cc(C(=O)c2nc(-c3ccc4cc[nH]c4c3)c[nH]2)cc(OC)c1OC | A-375 | MTS |  | 72 h | IC50 | 19.9 nM |
| NCCCCC(=O)Nc1ccccc1/N=c1\cc(-c2ccc3c(c2)OCO3)oc2ccccc12 | MDA-MB-231 | CCK-8 | 1 µM |  | inhibition | -5.88% |
| COc1cc(C(=O)c2nc(-c3ccncc3)c[nH]2)cc(OC)c1OC | A-375 | MTS |  | 72 h | IC50 | > 1000 nM |
| COc1cccc(NC(=O)Nc2ccc(Oc3nc4ccccc4n4cnnc34)cc2)c1 | MDA-MB-231 | MTT | 100 µM | 24 h | viability | 24.6% |
| C=C1C[C@@]23CC[C@H]4[C@@](C)(CCC[C@@]4(C)C(=O)O)[C@@H]2CC[C@@H]1C3 | MRC5 | MTT |  | 75 h | IC50 | 99200 nM |
